Variants at the floor of the assay were thinned out.
B1: tRNA (parent)
chain: GUUCCGUUGGCGUAAUGGUAACGCGUCUCCCUCCUAAGGAGAAGACUGCGGGUUCGAGUCCCGUACGGAACG

Variants of: B1
Experiment: yeast fitness relative to wild type (ratio to wild type); higher = fitter; tRNA-Arg(CCU), competitive growth, 37 C, YPD
Method in brief: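 Variants of the tRNA-Arg(CCU) gene were chemically synthesised with a 3% per-site mutation rate across 69 sites and placed at the native genomic locus in Saccharomyces cerevisiae. Six parallel replicates of the pooled strains were competed in YPD at 37°C for 24 hours, and gene amplicons from the start and end populations were read by 100-nucleotide paired-end sequencing. Darwinian fitness relative to wild type was derived from changes in genotype frequencies. Genotypes required ≥ 100 starting reads, and estimates < 0.5 were set to 0.5.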

Variant	yeast fitness
A15U C22U A70C	≤ 0.5
A15U A42U C46G C61G	0.652
A15G U26G G41A G56A	≤ 0.5
A15U C27U G48C	0.587
A15U A37C	0.678
A15U A37G	0.66
A15U A43C	0.825
A15U C29A C49G	0.634
A15U C24U U64C	≤ 0.5
A15U C31G U54G	≤ 0.5
A15U C31A C49G A70C	≤ 0.5
A15U C22U A43C C55U G58A	≤ 0.5
A15U A21C C24G C62G	≤ 0.5
A15U C29A	0.568
A15U C24U C27U G67A	≤ 0.5
A15U A20C C27U	0.748
A15U A20C U26A C30G U35A G38C U64A	≤ 0.5
A15G U19C A37U C49U G51A C60A	≤ 0.5
A15G U28C U35A G38A C46G	0.552
A15U C24G A42C C62U	≤ 0.5
A15U C24A C55U U59C	0.526
A15U A20G A43C	0.593
A15U A36C	≤ 0.5
A15U A36U	≤ 0.5

Variant	yeast fitness
A15U A40U G63A	≤ 0.5
A15U C27G C49A G52U	≤ 0.5
A15G U35A A65C	≤ 0.5
A15U A42C A43C	0.561
A15U A20G C46G C61A	≤ 0.5
A15U C31U G52A A57U G58C	≤ 0.5
A15U C24U C27U C49U	≤ 0.5
A15G U26A	1.04
A15G U19G A69C	0.721
A15U C22G G52C	0.529
A15U C22G G52A	≤ 0.5
A15U C22U G39C	≤ 0.5
A15U C24G C30U A57U	0.832
A15U A40U G68C	0.627
A15U C29A A43C G50C	≤ 0.5
A15U C24U A37G U54C C66A	≤ 0.5
A15U A37U G67C	≤ 0.5
A15G U32C A37G C55A	≤ 0.5
A15G U19G A40G	0.582
A15U C29G G48A A69U	≤ 0.5
A15U C34G G51A C66U	0.584
A15U C24G A42C	≤ 0.5
A15U C22U U54C	0.754
A15G U32G A40C	≤ 0.5

Variant	yeast fitness
A15U A43G G56C C60U	≤ 0.5
A15U C22U A57C	≤ 0.5
A15G U53A C55A U64G	0.571
A15U A45U C46G	≤ 0.5
A15U C27G U28C C62G	0.534
A15U C22A G23A C24A	≤ 0.5
A15U C24U A40U G41C U64C	0.647
A15U A45C C46A C66U	≤ 0.5
A15U C27G U54A	≤ 0.5
A15U A20U A45C A57G	≤ 0.5
A15U C27G C62A C66A	≤ 0.5
A15U C22G C31U C46G G63A	≤ 0.5
A15U C27G U28G G67C	≤ 0.5
A15U A21C C24G C29U A42C G56U U59A	≤ 0.5
A15U C22G C27G A42C G63C	≤ 0.5
A15U A65G C66A G67C	≤ 0.5
A15U A20G C27U G48C A70U	≤ 0.5
A15U C34G A69U	≤ 0.5
A15U C27U A65U	0.725
A15U C22G C31U C46G U54A	≤ 0.5
A15U A20G C55U G63C	≤ 0.5
A15U A20G C27A C29A U47G C60G	≤ 0.5
A15U C27U G44C G58C G63C	≤ 0.5
A15U C27U G48C A70U	0.549

Variant	yeast fitness
A15U C24U A37G	≤ 0.5
A15G U19G	0.985
A15U A21C G23C C55A	≤ 0.5
A15U A21C G23C C55A U64A A65C	≤ 0.5
A15U C27U C66A	≤ 0.5
A15U A21C C24G C29U A42C C55A	≤ 0.5
A15G U26C G56A A69U	≤ 0.5
A15U C29G C31G	≤ 0.5
A15U C27U A36G G56C	≤ 0.5
A15G U28C A37C A70U	≤ 0.5
A15U C22G C62U	≤ 0.5
A15G U19G A42G	0.702
A15U A43G U59C	0.53
A15U A37G C66G	≤ 0.5
A15G U26G C55U A69U A70C	≤ 0.5
A15G U19G C66U	0.721
A15U C24G A42C C55U G68U	≤ 0.5
A15U C34G	≤ 0.5
A15U C34A	0.707
A15U C31G G50C G58C	0.588
A15U A43U C55U C60A	0.69
A15U C24G A42C U64C	≤ 0.5
A15U C22G C31U U32C A57C U64A G68A	≤ 0.5
A15U C27U A36G C61U C62U	≤ 0.5

Variant	yeast fitness
A15U A40G A42G A57U C62G C66U	≤ 0.5
A15G U19C G51C C55U	0.582
A15G U35A A57G	≤ 0.5
A15U A43C G67U	≤ 0.5
A15U C33G C62G C66U	≤ 0.5
A15G U54G C55U	0.561
A15U A40G	0.598
A15U A40C	0.723
A15U A20G	0.772
A15U A20C	0.646
A15U C22G G58C G68A	≤ 0.5
A15U A45C	0.803
A15G U19C A37U C49U G51A U64A	≤ 0.5
A15U A42G C46G C61A	≤ 0.5
A15U C24U A43C	0.573
A15U A20G U35C G48U C55G	≤ 0.5
A15U C29A C31G C60G	0.618
A15G U54G C55U A65G	≤ 0.5
A15G U28G U53A G56A	≤ 0.5
A15U C22G G25A C31U A57C U64A G68A	≤ 0.5
A15G U28G A42U G48A G67A	≤ 0.5
A15U C33U	0.724
A15U A21C	0.611
A15U C27A A65C G67A A69C	≤ 0.5

Variant	yeast fitness
A15U C29A G48C	≤ 0.5
A15U A43U A65C	0.569
A15U A43U A69C	0.697
A15U C27G	0.531
A15U C31U G67A	0.565
A15U	0.885
A15G U54A G63C	0.631
A15G U32A G38A C49U	≤ 0.5
A15G U26G G41C A43C	≤ 0.5
A15U A20G U28G C33U	≤ 0.5
A15G U64C A69C	0.775
A15G U26G C30U A40U G52A	≤ 0.5
A15U A21G C29U G44C C55A G56C	≤ 0.5
A15U C29A C34U C55A	0.519
A15U C33G G50U	0.527
A15U C22G C31U A57C U64A G68A	0.553
A15U C31U A36G	0.568
A15U C31A C60G	≤ 0.5
A15U A21C C24G C29U A42C	≤ 0.5
A15G U28G	0.646
A15U A21C C24G C29U A42C U59G G67C	≤ 0.5
A15U A21C C24G C29U A42C U59G G67U	≤ 0.5
A15G U54C C66A	≤ 0.5
A15G U19C C29U A37G	≤ 0.5

Variant	yeast fitness
A15G U28C C30U U59A A70C	≤ 0.5
A15G U35A A70U	0.572
A15G U32G U35C A43C	0.585
A15U C24G G38A	0.551
A15U A57U A70C	≤ 0.5
A15G U54A A70U	0.564
A15G U35A A57G C62G	≤ 0.5
A15G U47A	0.916
A15G U47C	0.896
A15G U47G	0.782
A15U A65G	0.649
A15U A65U	0.775
A15G U35A	0.602
A15G U26G A57G	0.611
A15U C22G C27U A36C G39C G48C G63U A70U	≤ 0.5
A15U C27U C34U G41C U47G	0.555
A15U C30G	≤ 0.5
A15U C27G C49A	0.518
A15U C24A C34G G39U G58C	≤ 0.5
A15U A37G A42C C49G C61U	≤ 0.5
A15U A36U G41A	≤ 0.5
A15U A36G C55G	0.565
A15U A21C G23C C55A U64A A65C G67A	≤ 0.5

Reference: the RNAGym collection of RNA variant scans (doi:10.1126/science.aae0568)
